Tests used:
[1] = target: T1, Muscarinic acetylcholine receptor (Rattus norvegicus) (UniProt P08482+P08483+P08485+P08911+P10980); assay: Low affinity dissociation constant to Muscarinic acetylcholine receptor in rat cerebral cortex; format: tissue-based
[2] = target: Muscarinic acetylcholine receptor; assay: Binding affinity to Muscarinic acetylcholine receptor in rat cerebral cortex; format: tissue-based
Cavia porcellus [3] = species on record: Cavia porcellus; assay: In vitro muscarinic activity was measured on isolated guinea pig ileum; format: functional
Method in brief: (§1)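 Guinea pig ileum segments in Tyrode solution pH 7.4, 37 °C, with 0.3 mM hexamethonium. Isotonic contractions at 1 g tension. Cumulative concentration–response curves, concentration raised stepwise by a factor of 2.15. Means ± SE over tissues.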

Mus musculus = assay: Sialalogic activity was measured in mice after intravenous administration; format: functional
Method in brief: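 Male Swiss-Webster mice (24–30 g). Drugs in 0.9% NaCl given iv in the tail. Salivation was scored by blotting the mouth onto absorbent tissue during the first 10 min. ED50 by the up-and-down method, six or more animals per determination.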

[4] = Equipotent molar ratio measured on frog rectus abdominis; format: functional, Rectus abdominis muscle
Method in brief: (§2)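 Frog rectus abdominis in aerated Clark-Ringer solution pH 7.4 at 22 °C. Noncumulative concentration–response curves, 5 min exposure per concentration. Isotonic contractions recorded.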

Cavia porcellus [5] = species on record: Cavia porcellus; assay: Relative efficacy of compound was determined in guinea pig urinary bladder; format: functional
[6] = target: T1, Muscarinic acetylcholine receptor (Rattus norvegicus); assay: Percentage of high affinity sites was determined in rat cerebral cortex; format: tissue-based
Cavia porcellus [7] = species on record: Cavia porcellus; assay: Relative efficacy of compound was determined in guinea pig iluem; format: functional
[8] = The equipotent molar ratio (EPMR) relative to oxotremorine on isolated guinea pig; format: functional; conditions: in the assay text read “relative to carbachol” for “relative to oxotremorine”; method in brief: as §1
Cavia porcellus [9] = species on record: Cavia porcellus; assay: Dissociation constant of the drug-receptor complex was measured in guinea pig urinary bladder; format: functional
[10] = target: T1, Muscarinic acetylcholine receptor (Rattus norvegicus); assay: High affinity dissociation constant to Muscarinic acetylcholine receptor in rat cerebral cortex; format: tissue-based
[11] = (§3) Acute toxicity was measured in mice; format: organism-based; conditions: mouse, in vivo
Method in brief: (§4)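 Male Swiss-Webster mice, 24-30 g. Drug dissolved in 0.9% NaCl, given iv in the tail. LD50 estimated by the up-and-down method, using six or more animals per determination. Mortality counted at 1 h.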

[12] = In vitro nicotinic activity was measured on frog rectus abdominis; format: functional, tissue-based, Rectus abdominis muscle; method in brief: as §2
Cavia porcellus [13] = species on record: Cavia porcellus; assay: Dissociation constant of the drug-receptor complex was measured in guinea pig ileum; format: functional
Cavia porcellus [14] = species on record: Cavia porcellus; assay: In vitro muscarinic activity was measured on isolated guinea pig urinary bladder; format: functional
Method in brief: (§5)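 Guinea pig urinary bladder strips in Tyrode solution pH 7.4, 37 °C, containing 0.3 mM hexamethonium. Isotonic recording at 1 g tension. Cumulative concentration–response curves, concentration raised stepwise by a factor of 3.16.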

[15] = The equipotent molar ratio (EPMR) relative to oxotremorine on isolated guinea urinary bladder; format: functional; conditions: in the assay text read “relative to carbachol” for “relative to oxotremorine”; method in brief: as §5
[16] = as §3; conditions: mouse, in vivo; method in brief: as §4
[17] = Equipotent molar ratio (EPMR) was measured on frog rectus abdominis; format: functional, Rectus abdominis muscle; method in brief: as §2
Cavia porcellus [18] = species on record: Cavia porcellus; assay: Relative efficacy of compound was determined was determined in guinea pig bladder; format: functional
[19] = Ratio of equipotent molar ratio (EPMR) of frog rectus to EPMR of guinea pig ileum; format: functional

| SMILES | KL [1] [µM] | IC50 [2] [µM] | EC50 (Cavia porcellus [3]) [µM] | ED50 (Mus musculus) [µmol/kg] | Ratio [4] | Efficacy (Cavia porcellus [5]) | Binding [6] [%] | Efficacy (Cavia porcellus [7]) | Ratio [8] | Kd (Cavia porcellus [9]) [µM] | KH [10] [µM] | LD50 [11] [µmol/kg] | EC50 [12] [µM] | Kd (Cavia porcellus [13]) [µM] | EC50 (Cavia porcellus [14]) [µM] | Ratio [15] | LD50 [16] [µmol/kg] | Ratio [17] | Efficacy (Cavia porcellus [18]) | Ratio [19] |
| --- | --- | --- | --- | --- | --- | --- | --- | --- | --- | --- | --- | --- | --- | --- | --- | --- | --- | --- | --- | --- |
| O=C1CCCN1CC#CC[S+]1CCCC1.[Cl-] | 0.99 | 0.31 | 0.25 | 0.35 | 1.4 | 0.057 | 37 | 0.054 | 2.1 | 1.1 | 0.069 | 2.2 | 5 | 1.3 | 1.2 | 2.3 | – | – | – | – |
| C[S+](C)CC#CCN1C(=O)CCC1=O.[Cl-] | 12.7 | 5.4 | 0.41 | 0.48 | 692 | 0.15 | 27.4 | 0.11 | 4.1 | 5.9 | 0.19 | 70 | 2600 | 6.9 | 1.7 | 3.7 | – | – | – | – |
| C[N+](C)(C)CCOC(N)=O.[Cl-] [CARBACHOL] | – | – | – | 0.083 | – | 1 | – | 1 | – | – | – | – | 3.8 | – | – | – | 1.7 | – | – | – |
| C[N+](C)(C)CC#CCN1CCCC1=O.[I-] [OXOTREMORINE METHIODIDE] | 5.4 | 1.2 | 0.023 | 0.058 | 2.1 | 0.88 | 31.3 | 0.95 | – | 4.3 | 0.019 | 1 | – | 2.9 | 0.37 | – | – | – | – | – |
| O=C1CCC(=O)N1CC#CC[S+]1CCCC1.[Cl-] | – | 3.3 | 7.9 | – | 18 | – | – | 0.0061 | 81 | 13.1 | – | 3.5 | 66.2 | 7.5 | – | – | – | – | – | – |
| C[S+](C)CC#CCN1CCCC1=O.[Cl-] | 2.2 | 0.8 | 0.029 | 0.024 | – | – | 28.4 | 0.41 | 0.24 | 1.3 | 0.011 | 2.8 | 29 | 1.5 | 0.2 | 0.32 | – | 8.1 | 0.48 | 33.8 |

Reference: ChEMBL document CHEMBL1123945, “Dimethylsulfonium and thiolanium analogues of the muscarinic agent oxotremorine” (J Med Chem, 1988)
